Structures can show the parent of a compound that is named as a salt.
Tests used:
[1] = tested on: isolated rat atria; test: Spontaneously beating isolated rat atria, atria contraction rate; details: for ACR increase, percentage over the base line: compound alone, 100 μM; for isoprenaline-induced ACR in presence of compound: isoprenaline 10^-6 M + compound 10^-4 M
Procedure, shortened: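 Male Wistar rats (250-350 g) given reserpine 5 mg/kg i.p. 24 hr before euthanasia; thiopental 80 mg/kg i.p. anaesthesia. Whole atria hung at ~0.5 g resting tension in Krebs-Henseleit (95% O2/5% CO2, 37 °C, pH 7.4), equilibrated 30 min. Solvent or test compound (10 or 100 μM) added; after 20 min, cumulative isoprenaline. Contractions counted per minute; % increase over baseline; mean ± SEM, 5-6 experiments.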

[2] = tested on: isolated rat atria; test: Spontaneously beating isolated rat atria, atria contraction force
[3] = biological target: PDE3A (Homo sapiens, UniProt Q14432); test: PDE assay kit; format: biochemical
[4] = Cont: solvent + 1 μM isoprenaline (isoprenaline alone)
[5] = compound 100 μM, cumulative isoprenaline

Chain of PDE3A (Q14432 whole entry): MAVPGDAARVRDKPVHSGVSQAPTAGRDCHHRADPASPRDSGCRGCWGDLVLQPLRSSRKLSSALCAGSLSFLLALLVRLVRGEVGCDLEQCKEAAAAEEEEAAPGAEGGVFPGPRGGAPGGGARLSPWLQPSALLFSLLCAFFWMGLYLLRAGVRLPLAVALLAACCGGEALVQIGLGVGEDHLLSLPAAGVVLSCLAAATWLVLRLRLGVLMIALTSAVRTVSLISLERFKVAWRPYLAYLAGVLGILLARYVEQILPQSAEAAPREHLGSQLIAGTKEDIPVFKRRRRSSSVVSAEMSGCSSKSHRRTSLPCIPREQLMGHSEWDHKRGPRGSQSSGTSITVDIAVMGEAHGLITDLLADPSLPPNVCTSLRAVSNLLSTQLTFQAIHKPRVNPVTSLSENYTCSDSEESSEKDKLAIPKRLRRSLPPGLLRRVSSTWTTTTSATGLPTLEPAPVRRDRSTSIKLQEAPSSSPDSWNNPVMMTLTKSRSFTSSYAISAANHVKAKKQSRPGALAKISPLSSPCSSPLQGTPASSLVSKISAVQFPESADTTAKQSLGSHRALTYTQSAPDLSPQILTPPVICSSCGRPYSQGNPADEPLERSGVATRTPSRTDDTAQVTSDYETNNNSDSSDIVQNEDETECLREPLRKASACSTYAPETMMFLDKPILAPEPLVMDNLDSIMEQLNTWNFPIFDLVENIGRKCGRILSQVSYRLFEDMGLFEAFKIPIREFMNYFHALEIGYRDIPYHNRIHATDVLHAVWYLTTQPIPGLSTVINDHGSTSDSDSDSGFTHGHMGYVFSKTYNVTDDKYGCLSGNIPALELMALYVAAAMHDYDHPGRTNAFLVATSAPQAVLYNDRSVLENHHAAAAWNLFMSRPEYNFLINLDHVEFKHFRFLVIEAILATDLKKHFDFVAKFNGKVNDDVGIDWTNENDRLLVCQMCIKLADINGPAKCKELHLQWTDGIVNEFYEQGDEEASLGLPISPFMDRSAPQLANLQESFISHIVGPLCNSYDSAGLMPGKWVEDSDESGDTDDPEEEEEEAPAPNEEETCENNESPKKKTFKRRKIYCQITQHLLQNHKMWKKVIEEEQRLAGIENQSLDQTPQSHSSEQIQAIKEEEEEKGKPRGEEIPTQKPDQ

For `CN(C(=O)CCCOc1ccc2[nH]c(=O)ccc2c1)C1CCCCC1` [cilostamide, 4-(1,2-dihydro-2-oxoquinolin-6-hydroxy)-N-cyclohexyl-N-methylbutanamide], the “ACR increase, percentage over the base line” value (“ACR increase, percentage” for short) [1] was 42±10%, the “isoprenaline-induced ACR in presence of compound” value [1] was 51±11 % HSBL and the “maximum ACFmax in combination with isoprenaline” value ([2]; compound + isoprenaline 3×10^-6 M) was 25±5 % HSBL. For the same compound, the “maximum ACFmin in combination with isoprenaline” value ([2]; compound + isoprenaline 10^-6 M) was 39 ±7 % HDBL, the “potentiation of the effect of isoprenaline on ACF” value ([2]; compound added 20 min before isoprenaline) was “about 2.86 fold” and the “ACFmax within 20 min” value ([2]; compound alone, 100 μM, 20 min) was 11±6 % HSBL. The “ACFmin within 20 min” value ([2]; compound alone, 100 μM, 20 min) was 16±6 % HDBL, the “ACFmax at the beginning of adding the compound” value ([2]; compound alone, 100 μM) was 24±9 % HSBL and the “ACFmin at the beginning of adding the compound (initial decrease)” value ([2]; compound alone, 100 μM) was 9±4 % HDBL.
With `CC(C)NCC(O)c1ccc(O)c(O)c1` (stereo not shown) [isoprenaline, isoprenaline hydrochloride] the “ACR (% increase baseline)” value [1, 4] was 68±12 % increase baseline, the “threshold concentration for ACR increase” value ([1]; isoprenaline alone) was 10^-10 M and the “ACF (% increase baseline)” value [2, 4] was 14±6 % increase baseline. For the same compound, the “threshold concentration of ACFmax curve” value ([2]; isoprenaline alone) was 10^-10 M, the “maximum ACFmax” value ([2]; isoprenaline alone, 3×10^-8 M) was 21 % HSBL and the “ACF maximum, higher than systolic base line (HSBL)” value ([2]; isoprenaline alone, 10^-6 M) was 14±6 % HSBL. For the same compound, the “ACFmin, higher than diastolic base line (HDBL)” value ([2]; isoprenaline alone, 10^-6 M) was 10.23±5 % HDBL and the “threshold concentration for ACF increase” value ([2]; isoprenaline alone, cumulative concentrations) was 10^-10 M.
For `Cc1cc(=O)[nH]c2ccc(OCCCC(=O)N3CCC(O)CC3)cc12` [mc3, 6-(4-(4-hydroxypiperidin-1-yl)-4-oxobutoxy)4-methylquinolin-2(1H)-one], the IC50 [3] was 1 µM, the “effect on isoprenaline concentration-response curve (ACR)” value [1, 5] was “did not make any significant changes” and the “ACR increase, percentage” value [1] was “did not change”. For the same compound, the “effect on isoprenaline concentration-response curve (ACF)” value [2, 5] was “did not change” and the “ACF increase, percentage over the base line” value ([2]; compound alone, 100 μM) was “did not change”.
With `Cc1cc(=O)[nH]c2ccc(OCCCC(=O)N3CCCC3)cc12` [mc6, 6-(4-oxo-4-(pyrrolidin-1-yl)butoxy)-4-methylquinolin-2(1H)-one] the “ACR increase, percentage” value [1] was 65±6%, the “isoprenaline-induced ACR in presence of compound” value [1] was 91±6 % HSBL and the “ACF increase, percentage over the base line” value ([2]; compound alone, 100 μM) was 11±4%.
In the case of `Cc1cc(=O)[nH]c2ccc(OCCCC(=O)N3CCC(C)CC3)cc12` [mc2, 6-(4-(4-methylpiperidin-1-yl)-4-oxobutoxy)-4-methylquinolin-2(1H)-one], the IC50 [3] is reported as 2 µM, the “ACR (% increase baseline)” value ([1]; 10 μM mc2 + 1 μM isoprenaline) is reported as 50±10 % increase baseline and the “ACR (% increase baseline)” value ([1]; 100 μM mc2 + 1 μM isoprenaline) is reported as 6±7 % increase baseline. The “ACR increase, percentage” value [1] was “did not change”, the “ACF (% increase baseline)” value ([2]; 10 μM mc2 + 1 μM isoprenaline) was 3±1 % increase baseline and the “ACF (% increase baseline)” value ([2]; 100 μM mc2 + 1 μM isoprenaline) was 60±5 % increase baseline. For the same compound, the “ACF reached in 20 min” value ([2]; compound alone, 100 μM, 20 min) was 40±7 % HSBL, the “ACFmin within 20 min” value ([2]; compound alone, 100 μM, 20 min) was 36±6 % HDBL and the “ACF change when compound was added (initial)” value ([2]; compound alone, 100 μM, at addition) was -1.76%. The “ACFmax at the beginning of adding the compound” value ([2]; compound alone, 100 μM) was “increased continuously from the beginning”, the “ACFmin at the beginning of adding the compound (initial decrease)” value ([2]; compound alone, 100 μM) was -6 % HDBL and the “isoprenaline-augmented ACF in presence of compound” value ([2]; isoprenaline 10^-6 M + compound 10^-5 M) was 3±1 % HSBL.
